Test results published in ChEMBL document CHEMBL4014268, “Phenolic Compounds from the Lichen Lobaria orientalis” (J Nat Prod, 2017).
Active and inactive are the calls of the source.

Experiments:
Type in all cases: functional, cell-based
[1] = test system: HepG2; assay: Cytotoxicity against human HepG2 cells at 100 ug/ml by SRB assay
How it was run: (§1)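 Single-concentration screen at 100 μg/mL against four human cancer lines: HepG2 (liver hepatocellular carcinoma), MCF-7 (breast), NCI-H460 (lung) and HeLa (epithelial carcinoma). Cell viability was read by sulforhodamine B staining, with camptothecin as the positive control.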

[2] = test system: NCI-H460; assay: Cytotoxicity against human NCI-H460 cells at 100 ug/ml by SRB assay; how it was run: as §1
[3] = test system: MCF7; assay: Cytotoxicity against human MCF7 cells at 100 ug/ml by SRB assay; how it was run: as §1
[4] = test system: HeLa; assay: Cytotoxicity against human HeLa cells at 100 ug/ml by SRB assay; how it was run: as §1

Measured: Activity

COc1cc(C)c2c3c1CO[C@H]1OC(=O)c4c(O)c(C)c(c(c41)O3)OC2=O
inactive: all assays above

COC(=O)c1c(C)cc(OC)c(CO)c1Oc1c(O)c(C)c(O)c2c1[C@@H](OC)OC2=O
inactive: all assays above

COC(=O)/C=C/c1c(OC)cc(C)c(C(=O)OC)c1Oc1c(O)c(C)c(O)c2c1[C@@H](OC)OC2=O
inactive: all assays above

COC(=O)c1c(C)cc(OC)c(/C=C/C(C)=O)c1Oc1c(O)c(C)c(O)c2c1[C@@H](OC)OC2=O
inactive: all assays above

COc1cc(C)c2c(c1C=O)Oc1c(c(C)c(O)c3c1[C@@H](OC)OC3=O)OC2=O
inactive: all assays above

Cc1cc(O)cc(OC(=O)c2c(C)cc(O)cc2O)c1
inactive: all assays above

Cc1cc(O)cc(O)c1C(=O)Oc1cc(O)cc(C)c1C(=O)O
inactive: all assays above
